Published values from different studies.
Cell line: MCF7
Effect on: cell growth or viability

COc1cc2c(OC)nc3c4cc5c(cc4cc(OCCN(C)C)c3c2cc1OC)OCO5
GI50 (MTT; 72 h): > 100000 nM

COc1cc(C(CC(C)=O)NCCc2ccc(O)c(O)c2)ccc1O (centres unmarked)
GI50 (MTT): 22400 nM

CN1CCN(c2ccc(Nc3ncc4cc(C#N)c(=O)n(C5CCCC5)c4n3)cc2)CC1
GI50 (resazurin; 96 h): 150 nM

CCN(CC)CCOc1cc2cc3c(cc2c2nc(OC)c4cc(OC)c(OC)cc4c12)OCO3
GI50 (MTT; 72 h): ≥ 100000 nM

COc1cc(C(CC(=O)c2ccc([N+](=O)[O-])cc2)NCCc2ccc(O)c(O)c2)ccc1O (centres unmarked)
GI50 (MTT): 160 nM

COc1ccc(-c2ccc(-c3ccc(C(=N)N)nc3)s2)cc1Cl
GI50 (SRB): 1750 nM

COc1ccc(C(=O)/C=C/c2cccc(Cl)c2Cl)cc1S(N)(=O)=O
GI50 (SRB; 48 h): 3200 nM

COc1cc(-c2ccc(-c3ccc(C(=N)N)nc3)s2)cc(OC)c1OC
GI50 (SRB): 1300 nM

COc1ccc(C(=O)/C=C/c2cccc(Cl)c2)cc1S(N)(=O)=O
GI50 (SRB; 48 h): 2000 nM

COc1cc(C(CC(=O)c2ccc(C)cc2)NCCc2ccc(O)c(O)c2)ccc1O (centres unmarked)
GI50 (MTT): 5200 nM

COc1cc2c(OC)nc3c4cc5c(cc4cc(OCCCN(C)C)c3c2cc1OC)OCO5
GI50 (MTT; 72 h): 27000 nM

COc1ccc(C(=O)/C=C/c2cccc(Br)c2)cc1S(N)(=O)=O
GI50 (SRB; 48 h): 1600 nM

Cc1ccc(C)c(COc2cc(NC(=O)c3ccc4c(c3)OCO4)ccc2N(C)S(C)(=O)=O)c1
GI50 (SRB; 48 h): 120 nM

COc1ccc(C(=O)/C=C/c2cccnc2)cc1S(N)(=O)=O
GI50 (SRB; 48 h): 4900 nM

COc1cc(C(CC(=O)c2ccc(Cl)cc2)NCCc2ccc(O)c(O)c2)ccc1O (centres unmarked)
GI50 (MTT): 1090 nM

COc1ccc(C(=O)/C=C/c2c(F)cccc2Cl)cc1S(N)(=O)=O
GI50 (SRB; 48 h): 2200 nM

COc1cc2c(OC)nc3c4cc5c(cc4cc(OCCN4CCCC4)c3c2cc1OC)OCO5
GI50 (MTT; 72 h): ≥ 100000 nM
